Results reported in ChEMBL document CHEMBL3526133, “Identifying a selective substrate and inhibitor pair for the evaluation of CYP2J2 activity” (Drug Metab Dispos, 2012).
One block for each molecule: values may come before it.

Tests used:
[1] = Retention time in potassium phosphate buffer treated with amiodarone hydrochloride at 30 uM by HPLC analysis; format: physicochemical
Cytochrome P450 2J2 [2] = biological target: T1, Cytochrome P450 2J2 (Homo sapiens, UniProt P51589); assay: Drug metabolism assessed as recombinant CYP2J2 (unknown origin)-mediated compound formation treated with amiodarone at 1 uM after 5 to 45 mins by LC-MS/MS analysis; format: ADME; settings: recombinant enzyme
T1 sequence (P51589 whole entry): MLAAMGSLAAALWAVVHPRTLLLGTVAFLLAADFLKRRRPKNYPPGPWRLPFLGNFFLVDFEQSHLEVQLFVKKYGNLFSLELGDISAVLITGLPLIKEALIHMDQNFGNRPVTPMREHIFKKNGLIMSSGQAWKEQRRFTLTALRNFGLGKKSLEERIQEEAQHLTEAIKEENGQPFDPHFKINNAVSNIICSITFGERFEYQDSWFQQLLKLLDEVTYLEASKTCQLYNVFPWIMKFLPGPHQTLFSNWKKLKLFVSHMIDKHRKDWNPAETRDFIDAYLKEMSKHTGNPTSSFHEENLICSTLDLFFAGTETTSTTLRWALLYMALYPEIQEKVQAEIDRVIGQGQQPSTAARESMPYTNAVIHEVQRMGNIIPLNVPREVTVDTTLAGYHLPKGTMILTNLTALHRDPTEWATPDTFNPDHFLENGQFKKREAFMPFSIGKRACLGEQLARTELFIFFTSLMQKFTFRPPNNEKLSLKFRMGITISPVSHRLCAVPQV
Summary of the method: (§1)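 Preincubated, then started with NADPH-regenerating system (1 mM NADPH final). Aliquots taken at 0, 5, 10, 20, 30, 45 min and quenched in acetonitrile with internal standard. No-NADPH controls included. Products measured by LC-MS/MS.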

Cytochrome P450 2J2 [3] = biological target: T1, Cytochrome P450 2J2; assay: Drug metabolism in human liver microsomes assessed as CYP2J2-mediated compound formation treated with amiodarone at 1 uM after 5 to 45 mins by LC-MS/MS analysis; format: ADME
Cytochrome P450 3A4 = Cytochrome P450 3A4 (Homo sapiens, UniProt P08684); assay: Drug metabolism assessed as recombinant CYP3A4 (unknown origin)-mediated compound formation treated with amiodarone at 1 uM after 5 to 45 mins by LC-MS/MS analysis; format: ADME; settings: recombinant enzyme; summary of the method: as §1
Cytochrome P450 3A4, sequence (P08684 whole entry): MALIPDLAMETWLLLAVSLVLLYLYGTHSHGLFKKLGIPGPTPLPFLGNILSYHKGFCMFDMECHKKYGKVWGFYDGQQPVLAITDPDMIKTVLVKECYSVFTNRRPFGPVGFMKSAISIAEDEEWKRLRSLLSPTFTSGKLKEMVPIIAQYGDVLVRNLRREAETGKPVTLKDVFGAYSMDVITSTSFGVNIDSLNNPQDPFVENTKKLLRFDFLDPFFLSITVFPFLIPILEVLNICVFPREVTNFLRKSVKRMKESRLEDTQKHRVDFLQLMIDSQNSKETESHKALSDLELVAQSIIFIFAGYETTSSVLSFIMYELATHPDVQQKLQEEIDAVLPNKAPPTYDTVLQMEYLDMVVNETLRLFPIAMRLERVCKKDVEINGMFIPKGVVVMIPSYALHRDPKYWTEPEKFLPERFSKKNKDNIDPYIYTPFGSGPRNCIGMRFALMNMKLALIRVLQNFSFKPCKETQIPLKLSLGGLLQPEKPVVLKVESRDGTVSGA

CYP2C8 [4] = biological target: T2, CYP2C8 (Homo sapiens, UniProt P10632); assay: in vitro; settings: human liver microsomes, probe paclitaxel (metabolite formation)
T2 sequence (P10632 whole entry): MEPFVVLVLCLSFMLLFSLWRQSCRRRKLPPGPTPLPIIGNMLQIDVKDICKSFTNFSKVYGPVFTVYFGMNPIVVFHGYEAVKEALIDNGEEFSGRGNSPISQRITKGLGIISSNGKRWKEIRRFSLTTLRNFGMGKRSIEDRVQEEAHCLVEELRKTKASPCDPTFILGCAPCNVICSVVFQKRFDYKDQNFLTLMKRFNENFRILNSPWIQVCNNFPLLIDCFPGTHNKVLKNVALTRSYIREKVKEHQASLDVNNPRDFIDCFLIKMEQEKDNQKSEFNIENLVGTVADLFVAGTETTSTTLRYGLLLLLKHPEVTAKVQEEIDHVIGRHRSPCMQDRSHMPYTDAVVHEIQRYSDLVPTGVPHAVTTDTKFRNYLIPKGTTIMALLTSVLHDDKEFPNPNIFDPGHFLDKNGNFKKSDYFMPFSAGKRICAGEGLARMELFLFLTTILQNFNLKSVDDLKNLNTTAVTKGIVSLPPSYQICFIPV

CYP2J2 [5] = biological target: T3, CYP2J2 (Homo sapiens, UniProt P51589); assay: in vitro
T3 sequence (P51589 whole entry): T1 sequence (P51589 whole entry)

CYP2J2 [6] = biological target: T3, CYP2J2; assay: in vitro; settings: recombinant enzyme
Cytochrome P450 1A2 = biological target: T4, Cytochrome P450 1A2 (Homo sapiens, UniProt P05177)
T4 sequence (P05177 whole entry): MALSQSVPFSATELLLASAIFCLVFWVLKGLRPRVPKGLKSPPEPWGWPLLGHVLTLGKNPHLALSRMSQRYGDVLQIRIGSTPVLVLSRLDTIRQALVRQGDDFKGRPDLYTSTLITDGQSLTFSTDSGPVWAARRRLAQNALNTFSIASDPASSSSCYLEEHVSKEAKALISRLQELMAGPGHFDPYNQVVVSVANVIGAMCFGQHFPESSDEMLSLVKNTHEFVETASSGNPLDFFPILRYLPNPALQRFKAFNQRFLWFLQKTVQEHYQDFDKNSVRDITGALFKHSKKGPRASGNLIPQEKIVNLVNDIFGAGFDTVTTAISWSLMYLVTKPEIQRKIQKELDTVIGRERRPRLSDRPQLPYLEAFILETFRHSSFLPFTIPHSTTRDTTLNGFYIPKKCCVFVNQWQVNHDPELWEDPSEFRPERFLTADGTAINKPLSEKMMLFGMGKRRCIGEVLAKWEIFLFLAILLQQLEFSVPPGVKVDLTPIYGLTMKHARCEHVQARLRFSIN

CYP2C9 = CYP2C9 (Homo sapiens, UniProt P11712); assay: Inhibition of CYP2C9-mediated diclofenac metabolite formation in human liver microsomes at 0.3 uM after 8 mins by LC-MS/MS analysis relative to control; format: ADME; settings: probe diclofenac (metabolite formation)
CYP2C9, sequence (P11712 whole entry): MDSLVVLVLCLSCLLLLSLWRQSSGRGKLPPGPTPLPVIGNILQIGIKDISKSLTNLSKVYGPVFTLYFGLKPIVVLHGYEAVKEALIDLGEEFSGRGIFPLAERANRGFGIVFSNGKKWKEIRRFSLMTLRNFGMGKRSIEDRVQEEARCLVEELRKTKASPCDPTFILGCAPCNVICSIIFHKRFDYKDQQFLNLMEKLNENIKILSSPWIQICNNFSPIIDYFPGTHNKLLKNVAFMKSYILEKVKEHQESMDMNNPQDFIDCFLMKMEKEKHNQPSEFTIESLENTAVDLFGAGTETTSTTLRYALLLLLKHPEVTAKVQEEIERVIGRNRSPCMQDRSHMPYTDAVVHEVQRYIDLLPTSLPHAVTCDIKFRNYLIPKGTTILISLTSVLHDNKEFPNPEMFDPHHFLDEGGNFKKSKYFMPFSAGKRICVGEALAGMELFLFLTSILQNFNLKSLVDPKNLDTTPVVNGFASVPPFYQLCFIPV
Summary of the method: (§2)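 Pooled HLM with probe cocktail: phenacetin 10 µM, paclitaxel 5 µM, diclofenac 5 µM, S-mephenytoin 40 µM, dextromethorphan 5 µM, midazolam 2 µM. […] Preincubated 15 min, then started with NADPH-regenerating system (1 mM NADPH). Reaction run 8 min, quenched in acetonitrile with internal standard. Metabolites measured by LC-MS/MS; % inhibition given as mean ± S.D.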

Cytochrome P450 2J2 [7] = biological target: T1, Cytochrome P450 2J2; assay: Drug metabolism in human liver microsomes assessed as CYP2J2-mediated astemizole O-demethylation measured per pmol protein at 0.3 uM after 5 mins by LC-MS/MS analysis; format: ADME
CYP2C19 = CYP2C19 (Homo sapiens, UniProt P33261); assay: Inhibition of CYP2C19-mediated S-mephenytoin metabolite formation in human liver microsomes at 0.3 uM after 8 mins by LC-MS/MS analysis relative to control; format: ADME; settings: probe S-mephenytoin (metabolite formation); summary of the method: as §2
CYP2C19, sequence (P33261 whole entry): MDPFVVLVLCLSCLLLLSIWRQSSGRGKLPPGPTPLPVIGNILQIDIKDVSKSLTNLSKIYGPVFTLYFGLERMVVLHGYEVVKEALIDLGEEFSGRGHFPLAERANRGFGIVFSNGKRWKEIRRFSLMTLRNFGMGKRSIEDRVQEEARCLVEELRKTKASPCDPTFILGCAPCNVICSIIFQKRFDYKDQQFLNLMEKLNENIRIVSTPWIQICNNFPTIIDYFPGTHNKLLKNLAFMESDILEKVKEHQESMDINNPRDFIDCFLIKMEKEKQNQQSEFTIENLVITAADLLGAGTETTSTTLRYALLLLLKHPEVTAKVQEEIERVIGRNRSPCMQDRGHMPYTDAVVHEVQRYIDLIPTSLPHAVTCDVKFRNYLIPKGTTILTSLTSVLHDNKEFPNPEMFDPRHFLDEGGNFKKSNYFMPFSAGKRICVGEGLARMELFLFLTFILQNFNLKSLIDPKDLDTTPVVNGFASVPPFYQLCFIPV

Cytochrome P450 2D6 = Cytochrome P450 2D6 (Homo sapiens, UniProt P10635)
Cytochrome P450 2D6, sequence (P10635 whole entry): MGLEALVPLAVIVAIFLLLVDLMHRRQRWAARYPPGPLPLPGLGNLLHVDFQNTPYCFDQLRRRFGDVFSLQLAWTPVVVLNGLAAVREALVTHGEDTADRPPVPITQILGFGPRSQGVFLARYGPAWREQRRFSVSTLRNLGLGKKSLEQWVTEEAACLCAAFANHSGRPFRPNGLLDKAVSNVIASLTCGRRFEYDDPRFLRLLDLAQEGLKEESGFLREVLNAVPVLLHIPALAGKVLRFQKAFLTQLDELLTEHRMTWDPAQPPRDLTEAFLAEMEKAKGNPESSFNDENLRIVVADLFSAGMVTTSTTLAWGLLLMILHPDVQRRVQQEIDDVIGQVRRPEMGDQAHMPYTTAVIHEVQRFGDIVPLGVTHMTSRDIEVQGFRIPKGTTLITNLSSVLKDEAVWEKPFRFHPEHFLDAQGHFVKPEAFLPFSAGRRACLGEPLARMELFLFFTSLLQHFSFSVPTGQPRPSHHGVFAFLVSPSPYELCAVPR

Cytochrome P450 2C8 = biological target: T5, Cytochrome P450 2C8 (Homo sapiens, UniProt P10632)
T5 sequence (P10632 whole entry): T2 sequence (P10632 whole entry)

Cytochrome P450 2C19 = Cytochrome P450 2C19 (Homo sapiens, UniProt P33261)
Cytochrome P450 2C19, sequence (P33261 whole entry): as the sequence (P33261 whole entry) above

CYP2C8 [8] = biological target: T2, CYP2C8; assay: Inhibition of CYP2C8-mediated paclitaxel metabolite formation in human liver microsomes at 0.3 uM after 8 mins by LC-MS/MS analysis relative to control; format: ADME; settings: probe paclitaxel (metabolite formation); summary of the method: as §2
Cytochrome P450 2C9 = Cytochrome P450 2C9 (Homo sapiens, UniProt P11712)
Cytochrome P450 2C9, sequence (P11712 whole entry): as the sequence (P11712 whole entry) above

CYP3A4 = CYP3A4 (Homo sapiens, UniProt P08684); assay: Inhibition of CYP3A4-mediated midazolam metabolite formation in human liver microsomes at 0.3 uM after 8 mins by LC-MS/MS analysis relative to control; format: ADME; settings: probe midazolam (metabolite formation); summary of the method: as §2
CYP3A4, sequence (P08684 whole entry): as the sequence (P08684 whole entry) above

CYP1A2 = biological target: T6, CYP1A2 (Homo sapiens, UniProt P05177); assay: Inhibition of CYP1A2-mediated phenacetin metabolite formation in human liver microsomes at 0.3 uM after 8 mins by LC-MS/MS analysis relative to control; format: ADME; settings: probe phenacetin (metabolite formation); summary of the method: as §2
T6 sequence (P05177 whole entry): T4 sequence (P05177 whole entry)

CYP2D6 = CYP2D6 (Homo sapiens, UniProt P10635); assay: Inhibition of CYP2D6-mediated dextromethorphan metabolite formation in human liver microsomes at 0.3 uM after 8 mins by LC-MS/MS analysis relative to control; format: ADME; settings: probe dextromethorphan (metabolite formation); summary of the method: as §2
CYP2D6, sequence (P10635 whole entry): as the sequence (P10635 whole entry) above

- Retention_time [1]: 13.2 min
- Drug metabolism (Cytochrome P450 2J2 [2]): metabolite_detected
- Drug metabolism (Cytochrome P450 2J2 [3]): metabolite_detected
- Drug metabolism (Cytochrome P450 3A4): metabolite_detected
Compound: CCN(CC)CCOc1c(I)cc(C(=O)c2c(CCC(C)O)oc3ccccc23)cc1I (stereo not given)

- inhibition at 8 min, 5 µM (CYP2C8 [4]): 32.7%
- activity at 5 min, 30 µM (CYP2J2 [5]; recombinant enzyme): 39%
- activity at 5 min, 30 µM (CYP2J2 [6]): 18.7%
Compound: CCCCc1oc2ccccc2c1C(=O)c1cc(I)c(OCCN(CC)CC)c(I)c1 [AMIODARONE]

Compound: COc1ccc(CCN2CCC(Nc3nc4ccccc4n3Cc3ccc(F)cc3)CC2)cc1 [ASTEMIZOLE]
- IC50 (Cytochrome P450 1A2): > 30 µM
- inhibition at 8 min, 0.3 µM (CYP2C9): -2.7%
- Drug metabolism (Cytochrome P450 2J2 [7]): 32 pmol/min
- inhibition at 8 min, 0.3 µM (CYP2C19): 6%
- IC50 (Cytochrome P450 2D6): > 30 µM
- IC50 (Cytochrome P450 2C8): > 30 µM
- IC50 (Cytochrome P450 2C19): 13.7 µM
- inhibition at 8 min, 0.3 µM (CYP2C8 [8]): 1.1%
- IC50 (Cytochrome P450 2C9): > 30 µM
- activity at 5 min, 30 µM (CYP2J2 [5]; recombinant CYP2J2, probe terfenadine (hydroxylation)): 8.3%
- inhibition at 8 min, 0.3 µM (CYP3A4): 20.3%
- inhibition at 8 min, 0.3 µM (CYP1A2): -0.6%
- inhibition at 8 min, 0.3 µM (CYP2D6): 8.5%
